According to ChEMBL document CHEMBL1122609, “N-allyl analogues of phencyclidine: chemical synthesis and pharmacological properties” (J Med Chem, 1984):

Key:
Mus musculus [1] = species on record: Mus musculus; assay: Effective dose for the degree of motor incoordination in untrained mice; assay type: functional
In short: (§1)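 Male HAP ICR Swiss mice, 25-30 g, pre-screened for passing. Dosing ip in 0.9% NaCl as a solution or fine suspension, 0.01 mL/g, 4-6 doses, six mice per dose, repeated on 2-4 more days. Platform rotated 180° at 5-120 min. Falling, or failing to climb within 60 s, scored.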

Mus musculus [2] = species on record: Mus musculus; assay: Relative potency was determined using mouse platform test of Coughenour et al.; assay type: functional; in short: as §1
[3] = Ratio of half life (protection) to the control was reported at a concentration 4*10e-7 M; assay type: ADME
In short: (§2)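 Horse-serum BChE (3 units/mg), Ellman method: 0.025 unit with acetylthiocholine 1.87 × 10^-3 M in 0.1 M phosphate buffer pH 7.4 at 25 °C, absorbance at 412 nm followed over time. Enzyme preincubated 3 min with test compound. DFP 2.5 × 10^-8 M then added. Aliquots assayed for residual activity at various times. Pseudo-first-order constant used to obtain k2 = ln(A0/At)/([I]t).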

Mus musculus [4] = assay: Percent failing the test was reported at dose 9.60 umol/kg (experiment 2); assay type: functional
[5] = Ratio of failed to the tested was reported at dose 26.0 umol/kg (experiment 1); out of 6; assay type: functional
In short: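 Male HAP ICR Swiss mice (20-30 g), six per group, pre-screened on the platform test. An N-allyl analogue in 0.9% NaCl was given ip, and PCP ip followed 5 min later. The platform was rotated 180° within 10 s, and mice were scored over 60 s for falling off or reaching the top. Testing was at 5-120 min post-injection. The read-out was the number failing out of the number tested.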

[6] = Ratio of half life (protection) to the control was reported at a concentration 0 M; assay type: ADME; in short: as §2
[7] = Ratio of half life (protection) to the control was reported at a concentration 4*10e-6 M; assay type: ADME; in short: as §2
[8] = Ratio of half life (protection) to the control was reported at a concentration 9*10e-7 M; assay type: ADME; in short: as §2
Mus musculus [9] = assay: Percent failing the test was reported at dose 13.2 umol/kg (experiment 1); assay type: functional
[10] = target: Muscarinic acetylcholine receptor; assay: Dissociation constant towards Muscarinic acetylcholine receptor was determined by using [3H]4NMPB as radioligand; assay type: protein assay
In short: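 Competition binding with [3H]-4NMPB in the S1 supernatant of mouse-brain homogenate, with and without test compound at various concentrations. Nonspecific binding determined and subtracted. KD calculated from the difference in binding.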

[11] = Ratio of failed to the tested was reported at dose 29.0 umol/kg (experiment 2); out of 6; assay type: functional
[12] = Ratio of failed to the tested was reported at dose 15.2 umol/kg (experiment 2); out of 12; assay type: functional
Mus musculus [13] = species on record: Mus musculus; assay: Acute toxicity relative to PCP was reported.; assay type: organism-based; conditions: in vivo
[14] = Ratio of half life (protection) to the control was reported at a concentration 8*10e-6 M; assay type: ADME; in short: as §2
[15] = Ratio of failed to the tested was reported at dose 12.4 umol/kg (experiment 1); out of 12; assay type: functional
Mus musculus [16] = assay: Lethal dose (LD50) determined by the Litchfield and Wilcoxon method was reported; assay type: functional
In short: (§3)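 Male HAP ICR Swiss mice, 25-35 g, in groups of six, given ip doses. Deaths counted at 24 h after injection. LD50 estimated by Litchfield–Wilcoxon probit analysis, as for ED50.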

[17] = Ratio of failed to the tested was reported at dose 16.0 umol/kg (experiment 1); out of 6; assay type: functional
[18] = Ratio of failed to the tested was reported at dose 19.0 umol/kg (experiment 2); out of 6; assay type: functional
[19] = Ratio of half life (protection) to the control was reported at a concentration 4*10e-5 M; assay type: ADME; in short: as §2
Mus musculus [20] = assay: Compound was evaluated for lethal dose (LD50) by the Litchfield and Wilcoxon method; assay type: functional; in short: as §3
[21] = Ratio of failed to the tested was reported at dose 13.2 umol/kg (experiment 1); out of 6; assay type: functional
In short: (§4)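 Male HAP ICR Swiss mice (20-30 g) pre-screened on the mouse platform test. PCP was given ip in 0.9% NaCl (0.01 mL/g). The platform was rotated 180° within 10 s, and mice were scored over 60 s for falling off, failing to reach the top, or reaching the top. Testing was at 5-120 min post-injection. The read-out was the number failing out of the number tested.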

[22] = Ratio of failed to the tested was reported at dose 9.60 umol/kg (experiment 2); out of 24; assay type: functional; in short: as §4
Mus musculus [23] = species on record: Mus musculus; assay: Compound was evaluated for acute toxicity relative to compound PCP; assay type: organism-based; conditions: in vivo
[24] = Ratio of half life (protection) to the control was reported at a concentration 2*10e-6M; assay type: ADME
In short: (§5)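 Horse serum BChE (0.5 unit/mL) was incubated 3 min with the compound, then DFP was added at 2.5 × 10^-8 M, 25 °C. Residual activity was measured in aliquots over time by the Ellman method: acetylthiocholine 1.87 × 10^-3 M, 0.1 M phosphate pH 7.4, absorbance at 412 nm. Inactivation was fitted as pseudo-first-order.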

[25] = Ratio of half life (protection) to the control was reported at a concentration 3*10e-6 M; assay type: ADME; in short: as §5
Mus musculus [26] = species on record: Mus musculus; assay: Compound was evaluated for acute toxicity relative to PCP; assay type: organism-based; conditions: in vivo
Mus musculus [27] = assay: Percent failing the test was reported at dose 9.60 umol/kg (experiment 1); assay type: functional
[28] = Ratio of failed to the tested was reported at dose 9.60 umol/kg (experiment 2); out of 6; assay type: functional

SMILES | ED50 (Mus musculus [1]) [µmol/kg] | Relative potency (Mus musculus [2]) | Ratio [3] | Activity (Mus musculus [4]) [%] | Ratio [6] | Ratio [7] | Activity (Mus musculus [9]) [%] | Kd [10] [µM] | Acute toxicity (Mus musculus [13]) | Ratio [14] | LD50 (Mus musculus [16]) [µmol/kg] | Ratio [21] | also measured
C=CCN(CC=C)C1(c2ccccc2)CCCCC1 | 35.6 | 0.27 | 1.18 | 100 | 1 | 5.89 | 100 | 25 | – | – | – | – | Ratio [5]: 6; Ratio [8]: 2.12; Ratio [11]: 6
C=CCN(CC)C1(c2ccccc2)CCCCC1 | 22.6 | 0.42 | 1.33 | 83 | 1 | 5.11 | 83 | 14 | 0.59 | 1.71 | 441 | – | Ratio [12]: 10; Ratio [15]: 10
C=CCN(C)C1(c2ccccc2)CCCCC1 | 27.2 | 0.41 | – | 100 | 1 | 2.15 | 100 | 15 | 0.5 | 2.21 | 516 | – | Ratio [17]: 6; Ratio [18]: 6; Ratio [19]: 7.76
c1ccc(C2(N3CCCCC3)CCCCC2)cc1 [PHENCYCLIDINE] | 9.6 | 1 | 1.26 | 45.8 | 1 | 4.48 | 33.3 | 9.1 | – | 1.73 | – | 2 | LD50 (Mus musculus [20]): 258 µmol/kg; Ratio [22]: 11; Acute toxicity (Mus musculus [23]): 1
C=CCNC1(c2ccccc2)CCCCC1 | 20.4 | 0.55 | – | – | 1 | 2.61 | 100 | 70 | – | 2.35 | 344 | 6 | Ratio [24]: 1.22; Ratio [25]: 1.71; Acute toxicity (Mus musculus [26]): 0.75; Activity (Mus musculus [27]): 83%; Ratio [28]: 5
CCNC1(c2ccccc2)CCCCC1 [ETICYCLIDINE] | – | – | 0.95 | – | 1 | 2.6 | – | – | – | 2.52 | – | – | –
